Source: ChEMBL document CHEMBL2331343 (Bioorg Med Chem, 2013)

Legend:
[1] = biological target: T1, 5-hydroxytryptamine receptor 2A (Homo sapiens, UniProt P28223); experiment: Displacement of [3H]Ketanserin from 5-HT2A receptor (unknown origin) expressed in HEK293 cells by liquid scintillation counter; assay type: cell-based
[2] = biological target: T2, 5-hydroxytryptamine receptor 1A (Homo sapiens, UniProt P08908); experiment: Displacement of [3H]8-OH-DPAT from 5-HT1A receptor (unknown origin) expressed in HEK293 cells by liquid scintillation counter; assay type: cell-based
T2 sequence (P08908 whole entry): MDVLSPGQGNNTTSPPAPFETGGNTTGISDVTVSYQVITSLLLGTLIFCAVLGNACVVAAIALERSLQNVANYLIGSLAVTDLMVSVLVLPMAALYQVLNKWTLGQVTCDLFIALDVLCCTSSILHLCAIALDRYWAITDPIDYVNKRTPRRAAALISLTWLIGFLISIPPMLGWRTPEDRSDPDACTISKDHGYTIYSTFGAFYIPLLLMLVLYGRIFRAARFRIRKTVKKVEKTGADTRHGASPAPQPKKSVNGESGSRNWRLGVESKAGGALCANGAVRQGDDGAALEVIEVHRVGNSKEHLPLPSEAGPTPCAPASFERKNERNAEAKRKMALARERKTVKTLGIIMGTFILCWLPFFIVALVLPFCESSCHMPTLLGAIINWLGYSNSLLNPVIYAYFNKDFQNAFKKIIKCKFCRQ

[3] = biological target: T1, 5-hydroxytryptamine receptor 2A; experiment: Inhibition of [3H]Ketanserin binding to 5-HT2A receptor (unknown origin) expressed in HEK293 cells at 10 uM by liquid scintillation counter relative to control; assay type: cell-based
In short: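 Membranes of HEK293T stably transfected with 5-HT2A, […], incubated in duplicate 15 min at 37 °C with [3H]ketanserin in 50 mM Tris, 4 mM MgCl2, pH 7.4. […] GF/B filtration, cold wash, scintillation counting.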

[4] = biological target: T3, 5-hydroxytryptamine receptor 1A (Homo sapiens) (UniProt P08908); experiment: Inhibition of [3H]8-OH-DPAT binding to 5-HT1A receptor (unknown origin) expressed in HEK293 cells at 10 uM by liquid scintillation counter relative to control; assay type: cell-based
T3 sequence (whole entry): T2 sequence (P08908 whole entry)
In short: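 Membranes of HEK293T stably transfected with 5-HT1A, […], incubated in duplicate 50 min at 30 °C with [3H]8-OH-DPAT in 50 mM Tris, 4 mM MgCl2, pH 7.4. Nonspecific binding with 10 μM WAY100635. Filtration on GF/B, cold Tris/EDTA wash, scintillation counting.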

[5] = biological target: T4, D(1A) dopamine receptor (Homo sapiens, UniProt P21728); experiment: Inhibition of [3H]SCH23390 binding to dopamine D1 receptor (unknown origin) expressed in human HEK293 cells at 10 uM by liquid scintillation counter relative to control; assay type: cell-based
In short: (§1)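 Stably transfected HEK293T D1 membranes, […], duplicate incubation 50 min at 30 °C with [3H]SCH23390 in 50 mM Tris, 4 mM MgCl2, pH 7.4. Nonspecific binding with 10 μM SCH23390. GF/B filtration, scintillation counting.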

[6] = biological target: T5, D(2) dopamine receptor (Homo sapiens, UniProt P14416); details: HEK293, at 10 µM
[7] = biological target: T4, D(1A) dopamine receptor; experiment: Displacement of [3H]SCH23390 from dopamine D1 receptor (unknown origin) expressed in human HEK293 cells by liquid scintillation counter; assay type: cell-based; in short: as §1
[8] = biological target: T5, D(2) dopamine receptor; experiment: Displacement of [3H]spiperone from dopamine D2 receptor (unknown origin) expressed in human HEK293 cells by liquid scintillation counter; assay type: cell-based

T1 sequence (P28223 whole entry): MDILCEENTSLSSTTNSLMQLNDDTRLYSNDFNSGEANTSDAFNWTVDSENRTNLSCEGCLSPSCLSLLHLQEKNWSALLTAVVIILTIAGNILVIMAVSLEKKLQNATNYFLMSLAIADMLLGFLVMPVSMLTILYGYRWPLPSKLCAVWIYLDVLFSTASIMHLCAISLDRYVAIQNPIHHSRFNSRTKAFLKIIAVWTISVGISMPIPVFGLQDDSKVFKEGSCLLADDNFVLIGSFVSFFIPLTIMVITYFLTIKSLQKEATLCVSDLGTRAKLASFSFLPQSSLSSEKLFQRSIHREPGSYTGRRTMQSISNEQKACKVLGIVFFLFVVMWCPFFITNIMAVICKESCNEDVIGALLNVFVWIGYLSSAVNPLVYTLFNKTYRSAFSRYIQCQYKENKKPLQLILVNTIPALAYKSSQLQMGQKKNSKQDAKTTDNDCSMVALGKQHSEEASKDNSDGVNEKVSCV
T5 sequence (P14416 whole entry): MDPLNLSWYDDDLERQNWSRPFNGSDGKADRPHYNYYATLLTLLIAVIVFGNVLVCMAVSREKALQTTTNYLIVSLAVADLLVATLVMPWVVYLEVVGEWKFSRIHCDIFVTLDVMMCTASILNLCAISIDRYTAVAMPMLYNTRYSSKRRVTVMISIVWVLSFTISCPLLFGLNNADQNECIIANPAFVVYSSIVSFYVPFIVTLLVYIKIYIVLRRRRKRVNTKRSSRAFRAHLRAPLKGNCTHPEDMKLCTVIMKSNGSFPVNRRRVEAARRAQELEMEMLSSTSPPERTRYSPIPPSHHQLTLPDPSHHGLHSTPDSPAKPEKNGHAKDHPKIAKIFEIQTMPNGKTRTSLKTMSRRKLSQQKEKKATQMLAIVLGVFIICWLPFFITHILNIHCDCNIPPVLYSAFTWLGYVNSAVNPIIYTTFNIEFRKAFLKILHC
T4 sequence (P21728 whole entry): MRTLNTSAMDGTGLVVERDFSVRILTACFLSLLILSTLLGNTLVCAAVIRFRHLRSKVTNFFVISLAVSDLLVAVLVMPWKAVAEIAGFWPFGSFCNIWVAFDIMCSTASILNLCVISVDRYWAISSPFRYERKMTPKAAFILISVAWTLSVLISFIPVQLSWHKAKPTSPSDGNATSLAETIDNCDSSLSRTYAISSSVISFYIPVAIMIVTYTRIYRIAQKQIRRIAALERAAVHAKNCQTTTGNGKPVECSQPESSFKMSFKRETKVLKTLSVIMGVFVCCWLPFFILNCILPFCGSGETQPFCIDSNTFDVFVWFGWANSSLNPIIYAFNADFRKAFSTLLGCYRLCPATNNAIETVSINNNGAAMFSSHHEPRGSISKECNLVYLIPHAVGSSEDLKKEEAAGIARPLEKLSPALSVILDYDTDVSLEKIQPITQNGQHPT

Compound	Ki [1] [nM]	Ki [2] [nM]	inhibition [3] [%]	inhibition [4] [%]	inhibition [5] [%]	inhibition [6] [%]	Ki [7] [nM]	Ki [8] [nM]
COc1c(O)ccc2c1CN1CCc3cc4c(cc3[C@@H]1C2)OCCO4	363	208	97.3	90.8	22.6	73.1	–	–
COc1cc2c(cc1O)[C@H]1Cc3ccc(OC)c(OC)c3CN1CC2	–	–	40.6	64.2	99.5	–	[…]	–
COc1ccc2c(c1OC)CN1CCc3cc4c(cc3[C@@H]1C2)OCO4 [CANADINE]	–	> 5000	46.6	84.4	98.3	88.7	66	119
O=C(CCCN1CCC2(CC1)C(=O)NCN2c1ccccc1)c1ccc(F)cc1	–	–	100	–	–	100	–	–
COc1cc2c(cc1O)[C@H]1Cc3ccc(O)c(OC)c3CN1CC2	–	–	16.4	53.6	94.4	53.7	135	–
COc1cc2c(cc1O)CCN1Cc3c(ccc(OC)c3OC)C[C@H]21	–	–	40.4	55.4	88.8	71.5	1190	–
NCCc1c[nH]c2ccc(O)cc12	–	–	–	100	–	–	–	–
COc1cc2c(cc1OC)[C@@H]1Cc3ccc(OC)c(O)c3CN1CC2 [TETRAHYDROPALMATRUBINE]	–	–	20	30.5	87.7	22.7	443	–
COc1cc2c(cc1O)[C@@H]1Cc3c(CO)c(OC)cc(OC)c3CN1CC2	–	> 5000	–	–	104	94.8	–	–
COc1cc2c(cc1O)[C@@H]1Cc3ccc(O)c(OC)c3CN1CC2 [STEPHOLIDINE]	–	> 5000	–	–	99.8	97.5	3.4	11
COc1cc2c(cc1O)CCN1Cc3c(ccc(O)c3OC)C[C@@H]21	> 5000	> 5000	84	76.7	98.3	94.2	200	113
COc1cc2c(cc1O)[C@@H]1Cc3cc4c(cc3CN1CC2)OCO4	–	–	49.9	61	99.6	100	4.2	–
COc1cc2c(cc1O)[C@@H]1Cc3ccc(OC)c(O)c3CN1CC2 [SCOULERINE]	–	–	20.9	14.2	99.1	93.4	22	214
COc1cc2c(cc1OC)[C@@H]1Cc3ccc(OC)c(OC)c3CN1CC2 [TETRAHYDROPALMATINE]	–	> 5000	33	84.9	96.9	85.4	231	> 5000
CN1CCc2cc(Cl)c(O)cc2C(c2ccccc2)C1 (centres undefined)	–	–	–	–	100	–	–	–
COc1cc2c(cc1O)[C@@H]1Cc3cc(C)cc(C)c3CN1CC2	–	–	–	–	99	90.1	–	–

Compound	Ki [1] [nM]	Ki [2] [nM]	inhibition [3] [%]	inhibition [4] [%]	inhibition [5] [%]	inhibition [6] [%]	Ki [7] [nM]	Ki [8] [nM]
COc1cc2c(cc1O)CCN1Cc3c(ccc(OC)c3OC)C[C@@H]21	–	–	38	50.5	84.1	63.2	310	–
COc1cc2c(cc1O)CCN1Cc3c(ccc(OC)c3O)C[C@H]21	–	–	36	31.5	49.4	8.16	–	–
COc1cc2c(cc1O)CCN1Cc3c(ccc(O)c3OC)C[C@H]21	–	–	13.9	13.2	67.1	27.7	–	–
COc1cc2c(cc1OC)[C@H]1Cc3ccc(OC)c(O)c3CN1CC2	–	–	19.3	6.2	35.9	1.5	–	–
COc1c(O)ccc2c1CN1CCc3cc4c(cc3[C@@H]1C2)OCC4	480	> 5000	91.7	79.5	99.3	63.9	7.5	–
COc1ccc2c(c1OC)CN1CCc3cc4c(cc3[C@H]1C2)OCO4	–	–	18.3	34.5	75.5	26.6	> 5000	–
COc1ccc2c(c1O)CN1CCc3cc4c(cc3[C@H]1C2)OCO4	–	–	10.9	25.5	78.9	20.4	> 5000	–
COc1cc2c(c(OC)c1)CN1CCc3cc(OC)c(O)cc3[C@@H]1C2	–	–	–	–	99.8	–	–	–
COc1c(O)ccc2c1CN1CCc3cc4c(cc3[C@H]1C2)OCO4	–	–	25.3	63.6	95.8	40.5	565	–
COc1ccc2c(c1O)CN1CCc3cc4c(cc3[C@@H]1C2)OCO4	–	> 5000	49.1	82.8	98.7	78	60	> 5000
COc1cc2c(cc1O)[C@@H]1Cc3ccc(OC)c(OC)c3CN1CC2	–	–	40.5	71.1	99.2	–	[…]	–
COc1cc2c(cc1O)CCN1Cc3c(ccc(OC)c3O)C[C@@H]21	–	–	59.1	60.5	95.2	79.8	530	> 5000
COc1ccc2c(c1)C[C@H]1c3cc(O)c(OC)cc3CCN1C2	–	–	–	–	97.5	90	–	–
COc1cc2c(cc1O)[C@H]1Cc3ccc(OC)c(O)c3CN1CC2	–	–	26.3	2	84.5	31.8	529	–
COc1cc2c(cc1OC)[C@H]1Cc3ccc(O)c(OC)c3CN1CC2	–	–	27.9	65.5	54.4	3.4	–	–
COc1cc2c(cc1OC)[C@H]1Cc3ccc(OC)c(OC)c3CN1CC2	–	–	29.7	30.4	39.8	20.5	–	–
